Screening results (PubChem BioAssay)
GSK3B inh: human GSK3beta kinase inhibition. P49841. GST-GSK3beta kinase, ADP-Glo luminescence, 60 min; hits give low values. 0.038% of 300,000 active. activity score (negative = inhibition), % at 10 µM;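 active = more than half of replicate wells score below -50%, meaning over 50% inhibition versus plate controls; inconclusive = some replicates but at most half score below -50%; inactive = no replicate scores below -50%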;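 note: 0% = median DMSO wells and -100% = median GW8510 positive control wells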
Target sequence (P49841 whole entry, looked up): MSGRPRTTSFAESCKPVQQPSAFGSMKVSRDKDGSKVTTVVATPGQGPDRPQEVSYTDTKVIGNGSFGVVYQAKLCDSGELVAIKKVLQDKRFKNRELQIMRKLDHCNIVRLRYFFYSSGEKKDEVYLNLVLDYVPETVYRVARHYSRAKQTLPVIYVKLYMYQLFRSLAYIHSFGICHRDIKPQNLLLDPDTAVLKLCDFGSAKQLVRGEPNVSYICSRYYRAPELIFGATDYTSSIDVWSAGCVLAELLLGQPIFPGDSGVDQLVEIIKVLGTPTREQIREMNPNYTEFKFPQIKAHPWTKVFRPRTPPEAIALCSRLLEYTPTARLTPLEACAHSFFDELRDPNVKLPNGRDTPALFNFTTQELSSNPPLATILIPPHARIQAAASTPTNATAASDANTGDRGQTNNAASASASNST
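Assay system: GST-tagged human GSK3beta kinase, cell-free; Input: 1.6 ng GSK3beta; Medium: Tris/MgCl2 kinase buffer; Timing: 60 min enzyme reaction, room temperature; Signal: ADP-Glo luminescence quantifying ADP generated by kinase; Evaluation: score relative to plate controls; Benchmarks: DMSO neutral wells and GW8510 at 20 µM as positive.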
Dyrk1A ADPGlo: inhibitors of rat Dyrk1A kinase. ADP-Glo luminescence, NFATc1 peptide. inhibition, % at 12.5 µM. 0.43% of 310,000 active; in the data active = inhibition above about 50%;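 note: plate controls were vehicle with enzyme for no effect and no enzyme for full effect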
GSK3 alpha inh: human GSK-3 alpha kinase inhibition; P49840; 0.1% of 320,000 active; ADP-Glo luminescence, 60 min; inhibition, % at 10 µM; AID 2650;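 active = more than half of replicates show inhibition above 20%; inconclusive = some but at most half of replicates above 20% inhibition; inactive = no replicate shows inhibition above 20%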;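 note: GST-tagged GSK-3 alpha with peptide substrate and 25 µM ATP; 0% = DMSO neutral wells and 100% = GW8510 positive control wells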
AI-2 QS mod: modulates the Vibrio harveyi AI-2 quorum sensing system; Vibrio harveyi JMH597 AI-2 luminescence/OD600 ratio, 9 h; hits give low values; strain lacks LuxN and CqsS sensors; 0 = neutral-control median; activity change, % at 7.5 µM; 0.4% of 300,000 active; in the data active = activity change below about -75%, passing the limit was not always enough; inconclusive = no clear call, values can overlap the other calls;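 note: luminescence divided by OD600 gain over 9 h not by final OD600 alone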
Rce1 inhib: yeast Ras-converting enzyme inhibition | Q03530 | yeast membranes, quenched prenylated peptide cleavage fluorescence | calls only | 0.27% of 290,000 active | AID 2563;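 active = fall in fluorescence gain of 50% or more versus controls, with final raw signal at or below 3038400; inconclusive = same 50% fall but final raw signal above 3038400; inactive = fall in fluorescence gain under 50%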;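 note: plate controls were neutral control wells for no effect and wells lacking membranes for full effect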
Target sequence (Q03530 whole entry, looked up): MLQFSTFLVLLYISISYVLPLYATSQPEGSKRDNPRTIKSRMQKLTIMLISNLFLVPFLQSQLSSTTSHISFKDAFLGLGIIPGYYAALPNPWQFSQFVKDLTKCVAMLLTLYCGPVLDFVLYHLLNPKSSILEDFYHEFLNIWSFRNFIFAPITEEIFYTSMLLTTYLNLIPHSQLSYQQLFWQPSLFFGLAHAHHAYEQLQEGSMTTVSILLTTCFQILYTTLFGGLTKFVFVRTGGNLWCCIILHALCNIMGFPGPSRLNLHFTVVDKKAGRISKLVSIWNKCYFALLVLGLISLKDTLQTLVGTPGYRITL
STK33 kinase inh: human STK33 kinase inhibition; 0.073% of 320,000 active; purified STK33, MBP phosphorylation, ADP-Glo luminescence; Q9BYT3; inhibition, % at 10 µM; AID 2661;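 active = inhibition at or above 25%, using the most active replicate where run in duplicate; inactive = inhibition below 25%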
JMH597 growth: retest: blocks Vibrio harveyi JMH597 growth | shares compounds with AI-2 QS mod | OD600 absorbance, 9 h; lacks LuxN and CqsS sensors | growth inhibition, % at 7.5 µM | 1% of 750 active | AID 2726;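 active = every replicate shows growth inhibition above 50%; inconclusive = at least half, but not all, replicates pass that cutoff; inactive = fewer than half of replicates pass it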
BB721 const-QS lum: retest counter-screen: BB721 constitutive quorum sensing luminescence decrease; shares compounds with AI-2 QS mod; Vibrio harveyi BB721 luminescence, 9 h; inhibition, % at 7.5 µM; 95% of 750 active;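 active = inhibition above about 80% in every replicate, not just on average, limit read from the data; inconclusive = at least half of replicates past the limit, but not all; inactive = fewer than half of replicates past the limit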
BB721 growth rt: retest: blocks Vibrio harveyi BB721 growth | growth inhibition, % at 7.5 µM | shares compounds with AI-2 QS mod | 3% of 750 active | OD600 absorbance, 9 h | AID 2728;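 active = every replicate shows growth inhibition above 50%; inconclusive = at least half but not all replicates above 50% inhibition; inactive = under half of replicates above 50% inhibition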
JMH597 AI-2 mod: Vibrio harveyi AI-2 signaling luminescence modulation – JMH597 strain, confirmation; shares compounds with AI-2 QS mod; Vibrio harveyi JMH597 AI-2 quorum sensing luminescence, 9 h; luxN and CqsS knockout, AI-2 only; inhibition, % at 7.5 µM; 97% of 750 active;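 active = every replicate shows more than 75% inhibition of signal versus neutral control wells; inconclusive = half to three quarters of replicates exceed 75% inhibition; inactive = fewer than half of replicates exceed 75% inhibition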
An asterisk follows results filed as active. Shown are actives, neighbours in structure and some others; about 0.99% of the full set was active somewhere.

O=C1CCC(=O)N1c1ccc(CSc2nc3ccccc3[nH]2)cc1 was read as GSK3B inh 0, Dyrk1A ADPGlo -3, GSK3 alpha inh -1, AI-2 QS mod 6, Rce1 inhib inactive and STK33 kinase inh 1.
`COC(=O)/C=C/C(=O)Nc1cccc(C(F)(F)F)c1` gave GSK3B inh -4, Dyrk1A ADPGlo -12, GSK3 alpha inh -2, AI-2 QS mod -89*, Rce1 inhib inactive, STK33 kinase inh -1, JMH597 growth 9, BB721 const-QS lum 87*, BB721 growth rt 34 and JMH597 AI-2 mod 87*.
Screening CC(c1ccccc1)C(OC(=O)c1cccc([N+](=O)[O-])c1C(=O)O)c1ccccc1 (stereo not drawn) returned Dyrk1A ADPGlo 5.
Screening Cc1cccc(OCCC(=O)Nc2ccc(F)c(Cl)c2)c1 returned GSK3B inh -1, Dyrk1A ADPGlo 3, GSK3 alpha inh -1, AI-2 QS mod -86*, Rce1 inhib inactive, STK33 kinase inh -1, JMH597 growth 23, BB721 const-QS lum 94*, BB721 growth rt 32 and JMH597 AI-2 mod 95*.
Screening CC(C)(C)c1cc(OC(=O)c2ccccc2F)ccc1O returned GSK3B inh -2, Dyrk1A ADPGlo -5, GSK3 alpha inh -3, AI-2 QS mod -86*, Rce1 inhib inactive, STK33 kinase inh 0, JMH597 growth 8, BB721 const-QS lum 97*, BB721 growth rt 26 and JMH597 AI-2 mod 97*.
O=C(Nc1ccnn1C1CCN(C(=O)CCc2ccc(F)cc2)CC1)C1CCOC1 (stereo not drawn) was read as GSK3B inh 0, Dyrk1A ADPGlo 8, GSK3 alpha inh -2, AI-2 QS mod 14, Rce1 inhib inactive and STK33 kinase inh -2.
Screening CC(=O)Nc1ccc(NS(=O)(=O)c2cccc3nonc23)cc1 returned Dyrk1A ADPGlo -9, GSK3 alpha inh -2 and STK33 kinase inh -1.
`O=C(CN1C(=O)NC2(CCc3ccccc32)C1=O)Nc1ccc(N2CCOCC2)cc1` (stereo not drawn) gave GSK3B inh 0, Dyrk1A ADPGlo -5, GSK3 alpha inh 16, AI-2 QS mod -89*, Rce1 inhib inactive, STK33 kinase inh 0, JMH597 growth 7, BB721 const-QS lum 88*, BB721 growth rt 9 and JMH597 AI-2 mod 93*.
O=C(O)c1ccc(N/N=C/c2ccc3c(c2)OCO3)cc1 was read as GSK3B inh -13, Dyrk1A ADPGlo 27, GSK3 alpha inh 19, AI-2 QS mod -85*, Rce1 inhib inactive, STK33 kinase inh 17, JMH597 growth 9, BB721 const-QS lum 98*, BB721 growth rt 39 and JMH597 AI-2 mod 98*.
Screening COc1ccc(CSc2nc3ccccc3[nH]2)cc1 returned GSK3B inh -2, Dyrk1A ADPGlo 2, GSK3 alpha inh 7, AI-2 QS mod -85*, Rce1 inhib inactive, STK33 kinase inh 0, JMH597 growth 21, BB721 const-QS lum 92*, BB721 growth rt -14 and JMH597 AI-2 mod 96*.
For CCOC(=O)c1cccc(N2CC3CNC(=O)C2(C(=O)OC)N3C)c1 (stereo not drawn) the results were Dyrk1A ADPGlo 2, GSK3 alpha inh 0 and STK33 kinase inh 1.
`O=C(NCCc1nccs1)C1CCC(=O)N(CCc2ccc(Cl)cc2)C1` (stereo not drawn) gave GSK3B inh -8, Dyrk1A ADPGlo 3, GSK3 alpha inh 0, AI-2 QS mod 19 and STK33 kinase inh -1.
`Cc1cc(C)cc(NC(=O)COC(=O)c2n[nH]c3ccccc23)c1` gave GSK3B inh -2, GSK3 alpha inh 5, AI-2 QS mod -89*, Rce1 inhib inactive, STK33 kinase inh 0, JMH597 growth -8, BB721 const-QS lum 96*, BB721 growth rt -23 and JMH597 AI-2 mod 96*.
`CC(=O)Nc1ccc(C(=O)OCc2ccc(F)cc2)cc1` gave GSK3B inh 2, Dyrk1A ADPGlo -1, GSK3 alpha inh -3, AI-2 QS mod -83*, Rce1 inhib inactive, STK33 kinase inh 0, JMH597 growth 11, BB721 const-QS lum 93*, BB721 growth rt 31 and JMH597 AI-2 mod 92*.
Screening O=C(NCc1ccccc1Cl)[C@@H]1CCCN1S(=O)(=O)c1ccc(Cl)cc1 returned GSK3 alpha inh 3 and STK33 kinase inh 2.
`O=C(Nc1cc([N+](=O)[O-])ccc1Cl)C(Sc1ccccc1)c1ccccc1` (stereo not drawn) gave GSK3B inh -2, Dyrk1A ADPGlo 0, GSK3 alpha inh -1, AI-2 QS mod 30, Rce1 inhib inactive and STK33 kinase inh -1.
COC(=O)c1cccc(NC(=S)NCc2ccc(Cl)cc2)c1 was read as GSK3B inh -2, Dyrk1A ADPGlo 9, AI-2 QS mod -83*, Rce1 inhib inactive, STK33 kinase inh -1, JMH597 growth -24, BB721 const-QS lum 90*, BB721 growth rt 3 and JMH597 AI-2 mod 92*.
CC(C)(C)c1csc(NC(=O)Cn2cnc3ccccc3c2=O)n1 was read as GSK3B inh -3, Dyrk1A ADPGlo 3, GSK3 alpha inh -4, AI-2 QS mod -95*, Rce1 inhib inactive, STK33 kinase inh 1, JMH597 growth 8, BB721 const-QS lum 97*, BB721 growth rt -2 and JMH597 AI-2 mod 98*.
For C#CCN1c2ccccc2Sc2cccnc21 the results were GSK3B inh 3, Dyrk1A ADPGlo -1, GSK3 alpha inh -2, AI-2 QS mod 4, Rce1 inhib inactive and STK33 kinase inh 0.
`CCOC(=O)C1=C(c2ccccc2)NC(=S)NC1C` (stereo not drawn) gave GSK3B inh 3, Dyrk1A ADPGlo -5, GSK3 alpha inh -3, AI-2 QS mod -4, Rce1 inhib inactive and STK33 kinase inh 0.
O=c1cc(O)c2ccc(O)cc2o1 was read as GSK3B inh 1, Dyrk1A ADPGlo 20, GSK3 alpha inh 12, AI-2 QS mod 27, Rce1 inhib inactive and STK33 kinase inh 0.
